The source made the active and inactive calls. No cut-off for these calls is given here.
Assays:
[1] = target: Serine/threonine-protein kinase 24 (Homo sapiens) (UniProt Q9Y6E0); assay: Inhibition of MST3 (unknown origin) assessed as remaining enzyme activity at 10 uM by radioactive [33P]-ATP filter binding assay
[2] = target: Ephrin type-B receptor 3 (Homo sapiens) (UniProt P54753); assay: Inhibition of EPHB3 (unknown origin) assessed as remaining enzyme activity at 10 uM by radioactive [33P]-ATP filter binding assay
Procedure, shortened: (§1)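 A single 10 µM concentration was tested across a 140-kinase panel. Activity was measured by a radioactive 33P-ATP filter-binding assay run at the International Center for Kinase Profiling, University of Dundee.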

[3] = target: Mitogen-activated protein kinase kinase kinase kinase 2 (Homo sapiens) (UniProt Q12851); assay: Inhibition of GCK (unknown origin) assessed as remaining enzyme activity at 10 uM by radioactive [33P]-ATP filter binding assay
[4] = target: Homeodomain-interacting protein kinase 3 (Homo sapiens) (UniProt Q9H422); assay: Inhibition of HIPK3 (unknown origin) assessed as remaining enzyme activity at 10 uM by radioactive [33P]-ATP filter binding assay
[5] = target: NUAK family SNF1-like kinase 1 (Homo sapiens) (UniProt O60285); assay: Inhibition of NUAK1 (unknown origin) assessed as remaining enzyme activity at 10 uM by radioactive [33P]-ATP filter binding assay
[6] = target: Ribosomal protein S6 kinase alpha-1 (Homo sapiens) (UniProt Q15418); assay: Inhibition of RSK1 (unknown origin) assessed as remaining enzyme activity at 10 uM by radioactive [33P]-ATP filter binding assay
[7] = target: MAP kinase-interacting serine/threonine-protein kinase 2 (Homo sapiens) (UniProt Q9HBH9); assay: Inhibition of MNK2 (unknown origin) assessed as remaining enzyme activity at 10 uM by radioactive [33P]-ATP filter binding assay
Huh-7 = assay: Induction of cell death in human HuH7 cells assessed as nuclear condensation at cytotoxic IC50 level after 72 hrs by Hoechst 33258 staining based […]; assay type: functional
Procedure, shortened: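 Cells were washed in cold PBS, fixed 10 min in cold methanol and stained with Hoechst 33258 at 3 µg/mL for 5 min in the dark. Nuclear condensation and fragmentation were examined by fluorescence microscopy at 40×.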

[8] = target: MAP kinase-activated protein kinase 5 (Homo sapiens) (UniProt Q8IW41); assay: Inhibition of PRAK (unknown origin) assessed as remaining enzyme activity at 10 uM by radioactive [33P]-ATP filter binding assay
[9] = target: Ribosomal protein S6 kinase beta-1 (Homo sapiens) (UniProt P23443); assay: Inhibition of S6K1 (unknown origin) assessed as remaining enzyme activity at 10 uM by radioactive [33P]-ATP filter binding assay
[10] = target: Mitogen-activated protein kinase kinase kinase kinase 3 (Homo sapiens) (UniProt Q8IVH8); assay: Inhibition of MAP4K3 (unknown origin) assessed as remaining enzyme activity at 10 uM by radioactive [33P]-ATP filter binding assay
[11] = target: Serine/threonine-protein kinase ULK1 (Homo sapiens) (UniProt O75385); assay: Inhibition of ULK1 (unknown origin) assessed as remaining enzyme activity at 10 uM by radioactive [33P]-ATP filter binding assay
[12] = target: Receptor tyrosine-protein kinase erbB-4 (Homo sapiens) (UniProt Q15303); assay: Inhibition of HER4 (unknown origin) assessed as remaining enzyme activity at 10 uM by radioactive [33P]-ATP filter binding assay
Receptor tyrosine-protein kinase erbB-4 (Homo sapiens), sequence (Q15303 whole entry): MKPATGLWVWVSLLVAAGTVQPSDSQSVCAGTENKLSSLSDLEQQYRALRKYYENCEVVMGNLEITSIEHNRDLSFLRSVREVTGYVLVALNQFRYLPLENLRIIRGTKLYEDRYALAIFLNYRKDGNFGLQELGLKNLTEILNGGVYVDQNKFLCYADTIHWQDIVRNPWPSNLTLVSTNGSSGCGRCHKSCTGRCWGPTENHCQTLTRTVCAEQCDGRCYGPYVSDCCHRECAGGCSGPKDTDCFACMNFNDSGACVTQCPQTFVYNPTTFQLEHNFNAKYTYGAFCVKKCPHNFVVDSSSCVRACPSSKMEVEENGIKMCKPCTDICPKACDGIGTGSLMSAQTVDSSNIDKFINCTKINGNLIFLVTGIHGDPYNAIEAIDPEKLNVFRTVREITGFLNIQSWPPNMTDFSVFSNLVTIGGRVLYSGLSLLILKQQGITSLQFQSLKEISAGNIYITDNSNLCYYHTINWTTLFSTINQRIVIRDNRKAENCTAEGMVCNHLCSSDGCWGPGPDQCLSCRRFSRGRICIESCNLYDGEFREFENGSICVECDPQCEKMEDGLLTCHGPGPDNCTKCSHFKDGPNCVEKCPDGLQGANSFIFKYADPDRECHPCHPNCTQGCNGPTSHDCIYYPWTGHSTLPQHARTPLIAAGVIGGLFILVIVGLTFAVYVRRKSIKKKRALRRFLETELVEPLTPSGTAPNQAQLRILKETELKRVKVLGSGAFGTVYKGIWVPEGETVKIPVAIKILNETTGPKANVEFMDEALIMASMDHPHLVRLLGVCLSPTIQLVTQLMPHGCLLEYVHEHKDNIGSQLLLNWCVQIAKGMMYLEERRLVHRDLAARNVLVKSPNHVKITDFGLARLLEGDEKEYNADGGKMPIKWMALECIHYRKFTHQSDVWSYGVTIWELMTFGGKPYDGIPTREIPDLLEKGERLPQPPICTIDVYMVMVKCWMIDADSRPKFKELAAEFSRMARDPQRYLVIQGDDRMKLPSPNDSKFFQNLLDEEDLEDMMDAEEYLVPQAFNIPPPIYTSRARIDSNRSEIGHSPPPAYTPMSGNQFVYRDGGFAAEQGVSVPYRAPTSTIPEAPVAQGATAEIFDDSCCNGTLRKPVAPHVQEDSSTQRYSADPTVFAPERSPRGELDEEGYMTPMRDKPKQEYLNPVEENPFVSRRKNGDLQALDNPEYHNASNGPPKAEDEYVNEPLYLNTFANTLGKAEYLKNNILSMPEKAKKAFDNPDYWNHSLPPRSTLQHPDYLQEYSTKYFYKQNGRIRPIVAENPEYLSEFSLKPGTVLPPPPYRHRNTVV

[13] = target: Mitogen-activated protein kinase 9 (Homo sapiens) (UniProt P45984); assay: Inhibition of JNK2 (unknown origin) assessed as remaining enzyme activity at 10 uM by radioactive [33P]-ATP filter binding assay
[14] = target: Aurora kinase B (Homo sapiens) (UniProt Q96GD4); assay: Inhibition of Aurora B (unknown origin) assessed as remaining enzyme activity at 10 uM by radioactive [33P]-ATP filter binding assay; procedure, shortened: as §1
Aurora kinase B (Homo sapiens), sequence (Q96GD4 whole entry): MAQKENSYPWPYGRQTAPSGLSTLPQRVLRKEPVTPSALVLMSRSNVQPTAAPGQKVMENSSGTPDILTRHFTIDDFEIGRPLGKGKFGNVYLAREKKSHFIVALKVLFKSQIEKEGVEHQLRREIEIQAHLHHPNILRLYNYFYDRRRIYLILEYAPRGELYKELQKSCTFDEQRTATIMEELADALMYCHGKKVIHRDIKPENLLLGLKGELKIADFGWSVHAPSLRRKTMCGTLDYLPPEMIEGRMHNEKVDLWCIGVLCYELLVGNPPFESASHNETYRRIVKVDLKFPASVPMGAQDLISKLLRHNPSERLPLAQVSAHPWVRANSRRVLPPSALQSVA

[15] = target: Dual specificity testis-specific protein kinase 1 (Homo sapiens) (UniProt Q15569); assay: Inhibition of TESK1 (unknown origin) assessed as remaining enzyme activity at 10 uM by radioactive [33P]-ATP filter binding assay
[16] = target: Tyrosine-protein kinase ABL1 (Homo sapiens) (UniProt P00519); assay: Inhibition of ABL (unknown origin) assessed as remaining enzyme activity at 10 uM by radioactive [33P]-ATP filter binding assay; procedure, shortened: as §1
[17] = target: Mitogen-activated protein kinase 13 (Homo sapiens) (UniProt O15264); assay: Inhibition of p38delta (unknown origin) assessed as remaining enzyme activity at 10 uM by radioactive [33P]-ATP filter binding assay
Mitogen-activated protein kinase 13 (Homo sapiens), sequence (O15264 whole entry): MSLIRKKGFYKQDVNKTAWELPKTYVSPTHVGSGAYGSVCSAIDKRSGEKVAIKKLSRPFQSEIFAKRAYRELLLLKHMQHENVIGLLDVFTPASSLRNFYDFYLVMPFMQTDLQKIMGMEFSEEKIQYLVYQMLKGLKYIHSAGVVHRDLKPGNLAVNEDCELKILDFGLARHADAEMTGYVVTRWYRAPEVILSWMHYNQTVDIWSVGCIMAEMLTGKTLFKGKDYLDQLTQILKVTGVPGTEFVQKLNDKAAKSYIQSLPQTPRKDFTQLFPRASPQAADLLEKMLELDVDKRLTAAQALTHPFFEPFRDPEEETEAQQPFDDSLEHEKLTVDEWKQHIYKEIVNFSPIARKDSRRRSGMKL

[18] = target: Insulin receptor (Homo sapiens) (UniProt P06213); assay: Inhibition of IR (unknown origin) assessed as remaining enzyme activity at 10 uM by radioactive [33P]-ATP filter binding assay
[19] = target: Serine/threonine-protein kinase BRSK2 (Homo sapiens) (UniProt Q8IWQ3); assay: Inhibition of BRSK2 (unknown origin) assessed as remaining enzyme activity at 10 uM by radioactive [33P]-ATP filter binding assay; procedure, shortened: as §1
Serine/threonine-protein kinase BRSK2 (Homo sapiens), sequence (Q8IWQ3 whole entry): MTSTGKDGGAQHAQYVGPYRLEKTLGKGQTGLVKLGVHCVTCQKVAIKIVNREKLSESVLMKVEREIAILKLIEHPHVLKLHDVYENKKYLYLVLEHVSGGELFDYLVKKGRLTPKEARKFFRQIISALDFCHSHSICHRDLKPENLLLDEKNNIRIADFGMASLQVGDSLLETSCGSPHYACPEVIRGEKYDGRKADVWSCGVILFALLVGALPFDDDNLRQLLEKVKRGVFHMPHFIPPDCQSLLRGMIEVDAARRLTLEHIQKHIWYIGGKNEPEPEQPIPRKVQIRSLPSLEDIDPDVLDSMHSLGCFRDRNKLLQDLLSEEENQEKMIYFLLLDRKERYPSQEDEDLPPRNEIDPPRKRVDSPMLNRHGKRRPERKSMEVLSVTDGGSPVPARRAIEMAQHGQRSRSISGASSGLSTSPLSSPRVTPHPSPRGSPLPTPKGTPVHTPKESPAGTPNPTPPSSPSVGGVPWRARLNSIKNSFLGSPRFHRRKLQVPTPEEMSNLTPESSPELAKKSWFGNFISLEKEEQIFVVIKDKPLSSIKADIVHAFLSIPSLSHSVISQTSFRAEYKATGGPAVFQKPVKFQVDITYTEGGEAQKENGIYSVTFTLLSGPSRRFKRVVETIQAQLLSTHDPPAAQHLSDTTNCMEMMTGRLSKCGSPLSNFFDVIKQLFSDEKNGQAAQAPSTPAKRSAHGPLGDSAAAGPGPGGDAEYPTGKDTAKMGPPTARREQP

[20] = target: Serine/threonine-protein kinase pim-3 (Homo sapiens) (UniProt Q86V86); assay: Inhibition of PIM3 (unknown origin) assessed as remaining enzyme activity at 10 uM by radioactive [33P]-ATP filter binding assay
[21] = target: Interleukin-1 receptor-associated kinase 4 (Homo sapiens) (UniProt Q9NWZ3); assay: Inhibition of IRAK4 (unknown origin) assessed as remaining enzyme activity at 10 uM by radioactive [33P]-ATP filter binding assay
[22] = target: Inhibitor of nuclear factor kappa-B kinase subunit epsilon (Homo sapiens) (UniProt Q14164); assay: Inhibition of IKKepsilon (unknown origin) assessed as remaining enzyme activity at 10 uM by radioactive [33P]-ATP filter binding assay
Inhibitor of nuclear factor kappa-B kinase subunit epsilon (Homo sapiens), sequence (Q14164 whole entry): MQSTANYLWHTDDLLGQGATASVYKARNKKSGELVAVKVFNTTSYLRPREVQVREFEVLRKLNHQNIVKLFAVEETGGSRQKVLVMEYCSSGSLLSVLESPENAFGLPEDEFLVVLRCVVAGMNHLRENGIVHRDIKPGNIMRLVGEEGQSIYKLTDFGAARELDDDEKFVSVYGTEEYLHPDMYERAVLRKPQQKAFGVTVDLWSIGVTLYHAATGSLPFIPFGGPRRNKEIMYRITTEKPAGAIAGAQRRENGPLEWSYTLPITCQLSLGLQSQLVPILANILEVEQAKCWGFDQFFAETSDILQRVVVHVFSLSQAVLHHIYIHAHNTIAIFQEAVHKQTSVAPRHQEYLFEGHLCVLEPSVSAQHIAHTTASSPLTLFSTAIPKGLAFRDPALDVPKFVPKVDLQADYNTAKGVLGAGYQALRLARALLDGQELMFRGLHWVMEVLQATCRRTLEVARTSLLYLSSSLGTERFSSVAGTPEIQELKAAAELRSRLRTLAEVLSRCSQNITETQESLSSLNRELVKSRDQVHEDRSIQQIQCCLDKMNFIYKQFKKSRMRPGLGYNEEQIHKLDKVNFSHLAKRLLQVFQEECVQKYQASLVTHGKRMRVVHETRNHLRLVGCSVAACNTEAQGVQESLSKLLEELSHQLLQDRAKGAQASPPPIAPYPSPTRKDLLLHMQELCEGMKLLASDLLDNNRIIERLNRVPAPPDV

[23] = target: Eukaryotic elongation factor 2 kinase (Homo sapiens) (UniProt O00418); assay: Inhibition of EF2K (unknown origin) assessed as remaining enzyme activity at 10 uM by radioactive [33P]-ATP filter binding assay; procedure, shortened: as §1
Eukaryotic elongation factor 2 kinase (Homo sapiens), sequence (O00418 whole entry): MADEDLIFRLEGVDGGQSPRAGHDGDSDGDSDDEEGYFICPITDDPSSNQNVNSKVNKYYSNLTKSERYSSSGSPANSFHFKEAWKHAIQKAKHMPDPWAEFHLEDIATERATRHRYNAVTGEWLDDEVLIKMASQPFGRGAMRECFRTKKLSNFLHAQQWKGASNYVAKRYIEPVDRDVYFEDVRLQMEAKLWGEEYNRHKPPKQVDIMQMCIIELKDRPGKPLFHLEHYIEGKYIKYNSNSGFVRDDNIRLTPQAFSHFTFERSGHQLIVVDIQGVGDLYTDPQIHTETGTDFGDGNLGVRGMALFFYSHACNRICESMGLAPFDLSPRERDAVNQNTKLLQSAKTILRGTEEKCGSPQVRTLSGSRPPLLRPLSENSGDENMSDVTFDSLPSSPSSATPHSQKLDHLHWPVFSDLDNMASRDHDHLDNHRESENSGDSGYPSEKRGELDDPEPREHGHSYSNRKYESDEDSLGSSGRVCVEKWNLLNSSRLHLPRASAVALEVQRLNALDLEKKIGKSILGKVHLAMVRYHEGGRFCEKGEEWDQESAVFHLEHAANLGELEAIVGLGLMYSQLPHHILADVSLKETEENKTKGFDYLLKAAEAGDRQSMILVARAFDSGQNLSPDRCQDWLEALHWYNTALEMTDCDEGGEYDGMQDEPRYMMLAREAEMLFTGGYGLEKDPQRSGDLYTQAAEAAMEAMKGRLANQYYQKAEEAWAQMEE

[24] = target: Serine/threonine-protein kinase MARK2 (Homo sapiens) (UniProt Q7KZI7); assay: Inhibition of MARK2 (unknown origin) assessed as remaining enzyme activity at 10 uM by radioactive [33P]-ATP filter binding assay
Serine/threonine-protein kinase MARK2 (Homo sapiens), sequence (Q7KZI7 whole entry): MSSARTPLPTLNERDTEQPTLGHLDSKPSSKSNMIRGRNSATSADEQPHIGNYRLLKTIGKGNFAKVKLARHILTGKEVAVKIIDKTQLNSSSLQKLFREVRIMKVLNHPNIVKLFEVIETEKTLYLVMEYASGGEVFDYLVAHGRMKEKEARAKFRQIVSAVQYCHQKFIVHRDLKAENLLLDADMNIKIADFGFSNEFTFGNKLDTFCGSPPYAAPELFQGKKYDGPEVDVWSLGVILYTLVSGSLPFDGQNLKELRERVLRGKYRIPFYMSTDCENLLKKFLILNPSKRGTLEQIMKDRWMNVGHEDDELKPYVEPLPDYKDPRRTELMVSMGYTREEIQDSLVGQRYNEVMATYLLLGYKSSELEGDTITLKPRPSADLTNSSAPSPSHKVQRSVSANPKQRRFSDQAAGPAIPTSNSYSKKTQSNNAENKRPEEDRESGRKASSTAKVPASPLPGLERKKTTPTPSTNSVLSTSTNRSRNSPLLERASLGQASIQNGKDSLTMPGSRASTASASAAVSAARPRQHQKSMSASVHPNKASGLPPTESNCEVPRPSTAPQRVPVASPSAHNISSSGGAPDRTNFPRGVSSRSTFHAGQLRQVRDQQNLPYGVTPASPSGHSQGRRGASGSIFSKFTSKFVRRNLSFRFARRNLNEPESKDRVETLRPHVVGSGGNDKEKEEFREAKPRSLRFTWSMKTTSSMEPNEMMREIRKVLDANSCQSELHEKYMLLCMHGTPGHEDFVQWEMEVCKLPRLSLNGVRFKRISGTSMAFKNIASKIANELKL

[25] = target: CDK9/cyclin T1 (Homo sapiens) (UniProt O60563+P50750); assay: Inhibition of CDK9/Cyclin-T1 (unknown origin) assessed as remaining enzyme activity at 10 uM by radioactive [33P]-ATP filter binding assay; assay type: protein-complex assay; procedure, shortened: as §1
[26] = target: Mitogen-activated protein kinase 15 (Homo sapiens) (UniProt Q8TD08); assay: Inhibition of ERK8 (unknown origin) assessed as remaining enzyme activity at 10 uM by radioactive [33P]-ATP filter binding assay; procedure, shortened: as §1
[27] = target: Dual specificity mitogen-activated protein kinase kinase 2 (Homo sapiens) (UniProt P36507); assay: Inhibition of MKK2 (unknown origin) assessed as remaining enzyme activity at 10 uM by radioactive [33P]-ATP filter binding assay
[28] = target: Vascular endothelial growth factor receptor (Homo sapiens) (UniProt P17948+P35916+P35968); assay: Inhibition of VEGFR (unknown origin) assessed as remaining enzyme activity at 10 uM by radioactive [33P]-ATP filter binding assay; assay type: protein assay

Q: For Cc1ccc(-c2cc(C(=O)Nc3ccnc(Cl)c3)nn2-c2ccc3ccccc3n2)cc1, which Activity [1] is on record?
A: The Activity was 106%.

Q: And the Activity [2]?
A: Its Activity is 109%.

Q: And the Activity [3]?
A: Its Activity is 112%.

Q: What about the Activity [4] of the same molecule?
A: Its Activity is 100%.

Q: What about the Activity [5] of the same molecule?
A: Its Activity is 100%.

Q: What about the Activity [6] of the same molecule?
A: The Activity was 108%.

Q: What about the Activity [7] of the same molecule?
A: The Activity was 109%.

Q: And the Activity (Huh-7)?
A: Its Activity is “Active”.

Q: And the Activity [8]?
A: The Activity was 88%.

Q: What about the Activity [9] of the same molecule?
A: The Activity was 88%.

Q: What about the Activity [10] of the same molecule?
A: The Activity was 90%.

Q: And the Activity [11]?
A: The Activity was 136%.

Q: What about the Activity [12] of the same molecule?
A: Its Activity is 128%.

Q: And the Activity [13]?
A: Its Activity is 100%.

Q: And the Activity [14]?
A: The Activity was 104%.

Q: And the Activity [15]?
A: The Activity was 76%.

Q: What about the Activity [16] of the same molecule?
A: The Activity was 84%.

Q: What about the Activity [17] of the same molecule?
A: Its Activity is 87%.

Q: And the Activity [18]?
A: The Activity was 96%.

Q: And the Activity [19]?
A: The Activity was 102%.

Q: What about the Activity [20] of the same molecule?
A: Its Activity is 113%.

Q: What about the Activity [21] of the same molecule?
A: The Activity was 90%.

Q: And the Activity [22]?
A: Its Activity is 112%.

Q: And the Activity [23]?
A: The Activity was 97%.

Q: And the Activity [24]?
A: Its Activity is 101%.

Q: What about the Activity [25] of the same molecule?
A: The Activity was 113%.

Q: And the Activity [26]?
A: Its Activity is 106%.

Q: And the Activity [27]?
A: Its Activity is 94%.

Q: And the Activity [28]?
A: Its Activity is 92%.

— ChEMBL document CHEMBL3351385, “Synthesis and preliminary mechanistic evaluation of 5-(p-tolyl)-1-(quinolin-2-yl)pyrazole-3-carboxylic acid amides with potent antiproliferative activity on human cancer cell lines” (Eur J Med Chem, 2014)
